The record followed here is ChEMBL document CHEMBL2321832, “A Fluorescent Styrylquinoline with Combined Therapeutic and Diagnostic Activities against Alzheimer's and Prion Diseases” (ACS Med Chem Lett, 2013).

SMILES strings stand for the structures. pEC50: −log10 of the molar value. The source made the active and inactive calls. The calls are words filed in the database; no cut-off is given here.

Data set [1] has as its system ScGT1. The data set can be described thus: Antiprion activity against scrapie prion protein (unknown origin) infected in mouse ScGT1 cells assessed as decrease in PrPSc accumulation after 5 days measured following PK digestion by Western blot analysis. It counts as cell-based. In general terms: In western blotting, separated proteins are transferred to a membrane and probed.

Data set [2] in a line: Antiprion activity against scrapie prion protein (unknown origin) infected in mouse ScGT1 cells assessed as inhibition of PrPSc replication by ELISA. It counts as cell-based. In general terms: An ELISA detects its analyte on a solid surface through an enzyme-linked reagent.
Data set [3] can be described thus: Cytotoxicity against mouse ScGT1 cells assessed as cell viability at EC50 concentration after 5 days by fluorescence plate reader analysis. It counts as cell-based. The settings on record: read-out: Activity.
Data set [4] concerns the target Amyloid-beta precursor protein (Homo sapiens) (UniProt P05067). Nature of the data set: Inhibition of amyloid beta (1 to 42) (unknown origin) fibril formation at 1:1 compound to amyloid beta ratio after 24 hrs by Thioflavin T-based fluorometric assay.
Data set [5] can be described thus: Permeability of the compound assessed as diffusion from donor plate through porcine brain lipid membrane into acceptor plate at pH 7.4 by PAMPA method. It counts as ADME. The settings on record: pig, read-out: permeability. In a few lines:
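PAMPA permeability (Pe) reported as mean ± SD of two experiments. CNS+ assigned when Pe > 3.74 × 10⁻⁶ cm s⁻¹; CNS+/− when Pe lies between 3.74 × 10⁻⁶ and 1.50 × 10⁻⁶ cm s⁻¹.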
For orientation: The PAMPA barrier holds no transporters, so it reflects passive diffusion.

Data set [6] concerns the target Major prion protein (Mus musculus) (UniProt P04925). Nature of the data set: Inhibition of mouse PrP (23-230) fibril formation assessed as extension of lag phase at 50 uM by amyloid seeding assay.
Data set [7] can be described thus: Cytotoxicity against mouse ScGT1 cells assessed as cell viability at 1 uM after 5 days by fluorescence plate reader analysis. It counts as cell-based. The conditions noted are these: read-out: Activity.
For data set [8], the target named is Amyloid-beta precursor protein (Homo sapiens) (UniProt P05067). The data set can be described thus: Binding affinity to pre-aggregated amyloid beta (1 to 42) (unknown origin) assessed as hyperchromic effect at 5 uM by fluorescence analysis. In a few lines:
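Emission spectra of compound (5 μM) recorded in 10 mM phosphate buffer, pH 7.4, with and without aggregated Aβ42 (3 μM).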

Data set [9] shares this target. The data set can be described thus: Binding affinity to amyloid beta (1 to 42) (unknown origin) at 0.5 uM by fluorescence analysis.
For data set [10], the system named is ScGT1. The data set can be described thus: Binding affinity to PK-resistant scrapie prion protein (unknown origin) aggregate in mouse ScGT1 cells at 0.25 mM measured following PK digestion by fluorescence microscopy. It counts as cell-based. In a few lines: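 ScGT1 cells stained with 3·HCl at 0.25 mM after a proteinase K digestion step that removes PK-sensitive PrP^C. Uninfected GT1 cells processed the same way serve as control. Imaged by fluorescence microscopy, mainly with the FITC filter set and confirmed with the ThS filter set.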

In data set [11] the test system is ScGT1. The data set can be described thus: Binding affinity to scrapie prion protein (unknown origin) aggregate in mouse ScGT1 cells at 0.84 mM measured following denaturation with 6 M guanidinium chloride by fluorescence microscopy. It counts as cell-based. In short, it runs like this:
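Cells denatured with 6 M guanidinium chloride, then stained with 3·HCl at 0.84 mM (0.025%). Uninfected GT1 cells, with or without denaturation, serve as control. Imaged by fluorescence microscopy with FITC and ThS filter sets, nuclei counterstained with DAPI. Pattern compared with 0.025% Thioflavin S staining. A second line, ScN2a, was also used.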

Data set [12] is described as follows: Cytotoxicity against mouse ScGT1 cells assessed as cell viability at 10 uM after 5 days by fluorescence plate reader analysis. It counts as cell-based. The settings on record: read-out: Activity.
Data set [13] deals with Amyloid-beta precursor protein (Homo sapiens) (UniProt P05067). The data set can be described thus: Binding affinity to pre-aggregated amyloid beta (1 to 42) (unknown origin) at 25 nM by Thioflavin T-based fluorometric assay.
Chain of Amyloid-beta precursor protein (Homo sapiens) (P05067 whole entry, the tested form may be a part): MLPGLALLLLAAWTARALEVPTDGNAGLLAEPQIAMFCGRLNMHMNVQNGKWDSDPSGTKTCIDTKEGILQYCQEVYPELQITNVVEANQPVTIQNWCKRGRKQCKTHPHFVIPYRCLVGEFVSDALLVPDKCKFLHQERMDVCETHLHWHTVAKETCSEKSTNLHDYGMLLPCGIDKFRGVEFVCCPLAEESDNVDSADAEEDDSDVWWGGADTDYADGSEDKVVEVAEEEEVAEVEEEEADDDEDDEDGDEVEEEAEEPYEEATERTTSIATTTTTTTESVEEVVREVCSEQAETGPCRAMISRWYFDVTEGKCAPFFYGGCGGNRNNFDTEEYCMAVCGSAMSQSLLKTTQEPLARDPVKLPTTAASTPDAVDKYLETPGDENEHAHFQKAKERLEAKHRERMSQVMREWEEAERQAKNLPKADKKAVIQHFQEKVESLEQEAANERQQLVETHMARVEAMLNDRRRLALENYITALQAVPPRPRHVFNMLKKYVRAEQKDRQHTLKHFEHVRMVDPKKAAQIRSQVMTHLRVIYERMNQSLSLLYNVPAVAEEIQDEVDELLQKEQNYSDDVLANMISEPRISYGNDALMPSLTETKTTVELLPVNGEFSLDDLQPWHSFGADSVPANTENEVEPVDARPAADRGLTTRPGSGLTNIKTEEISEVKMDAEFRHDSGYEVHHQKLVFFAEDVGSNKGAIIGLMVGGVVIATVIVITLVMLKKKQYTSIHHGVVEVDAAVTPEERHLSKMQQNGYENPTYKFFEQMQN
Data set [14] has the same target. Nature of the data set: Displacement of Thioflavin-T from pre-aggregated amyloid beta (1 to 42) (unknown origin) at >25 nM by fluorometric assay.

Chain of Major prion protein (Mus musculus) (P04925 whole entry): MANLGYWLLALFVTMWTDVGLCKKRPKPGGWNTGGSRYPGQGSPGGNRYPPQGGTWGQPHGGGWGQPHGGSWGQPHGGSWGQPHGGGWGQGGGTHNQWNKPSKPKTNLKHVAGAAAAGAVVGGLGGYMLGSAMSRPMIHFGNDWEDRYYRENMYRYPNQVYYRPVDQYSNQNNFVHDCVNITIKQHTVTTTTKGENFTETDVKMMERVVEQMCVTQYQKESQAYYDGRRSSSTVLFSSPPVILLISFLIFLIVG

In the case of `O=C(CN1CCCC1)Nc1ccc(Cc2ccc(NC(=O)CN3CCCC3)cc2)cc1`, the inhibition entry in data set [1] was “Dose-dependent effect”. In addition, the pEC50 in data set [2] is 5.82. For the same compound, in data set [3], the viability at 120 h was 93.4%.
Take `COc1ccc2nc(/C=C/c3ccccc3)ccc2c1`: the inhibition result in data set [4] was “inactive”. Also, the inhibition entry in [1] is “Dose-dependent effect”. The Papp in data set [5] worked out at 8.5 ×10⁻⁶ cm/s. The pEC50 in data set [2] is 6.15. Moreover, the TIME in [6] was > 70 h. The viability at 120 h in [3] came to 74.9%. Besides, in data set [7], the viability at 120 h, 1 µM was determined as 60%.
`CCN(CC)CCCC(C)Nc1c2ccc(Cl)cc2nc2ccc(OC)cc12` (centres undefined) [QUINACRINE]: in [2], the pEC50 is 6.40. Besides, the viability at 120 h in data set [3] was determined as 100%.
Regarding `Cc1ccc2nc(/C=C/c3ccccc3)ccc2c1`, in data set [4], the inhibition result is “inactive”. Also, the inhibition result in data set [1] is “Dose-dependent effect”. In addition, in [5], the Papp came to 3 ×10⁻⁶ cm/s. Besides, in [2], the pEC50 was 6.30. For the same compound, the TIME in data set [6] is > 70 h. For the same compound, the viability at 120 h in data set [3] is 90.5%. For the same compound, the viability at 120 h, 1 µM in data set [7] is > 90%.
On to `Cc1ccc2nc(/C=C/c3ccc(N)cc3)ccc2c1`, for which the inhibition is 42.4% in data set [4] (concentration not given here) and “Dose-dependent effect” in [1]. In addition, the result in [8], in data set [9], in data set [10], in data set [11], in data set [13] and in data set [14] was Active. Further, the Papp in data set [5] came to 23.1 ×10⁻⁶ cm/s. Further, the viability at 120 h, 10 µM in data set [12] stood at 60%. Besides, in data set [2], the pEC50 was 6.30. In addition, in [6], the TIME is > 70 h. Moreover, in data set [3], the viability at 120 h was 94.6%. Besides, the viability at 120 h, 1 µM in data set [7] was > 90%.
For `COc1cc(/C=C/C(=O)CC(=O)/C=C/c2ccc(O)c(OC)c2)ccc1O`, in data set [4] (concentration not given here), the inhibition was determined as 73%.

Broadly, the inhibition is the share of the control response that was lost under treatment. Broadly, the pEC50 is the negative decadic logarithm of the EC50, by convention in mol/L.
